# B1: UDP-glucuronosyltransferase 1A8 (Homo sapiens) (protein)
# chain: MARTGWTSPIPLCVSLLLTCGFAEAGKLLVVPMDGSHWFTMQSVVEKLILRGHEVVVVMPEVSWQLGKSLNCTVKTYSTSYTLEDLDREFMDFADAQWKAQVRSLFSLFLSSSNGFFNLFFSHCRSLFNDRKLVEYLKESSFDAVFLDPFDACGLIVAKYFSLPSVVFARGIACHYLEEGAQCPAPLSYVPRILLGFSDAMTFKERVRNHIMHLEEHLFCQYFSKNALEIASEILQTPVTAYDLYSHTSIWLLRTDFVLDYPKPVMPNMIFIGGINCHQGKPLPMEFEAYINASGEHGIVVFSLGSMVSEIPEKKAMAIADALGKIPQTVLWRYTGTRPSNLANNTILVKWLPQNDLLGHPMTRAFITHAGSHGVYESICNGVPMVMMPLFGDQMDNAKRMETKGAGVTLNVLEMTSEDLENALKAVINDKSYKENIMRLSSLHKDRPVEPLDLAVFWVEFVMRHKGAPHLRPAAHDLTWYQYHSLDVIGFLLAVVLTVAFITFKCCAYGYRKCLGKKGRVKKAHKSKTH
# Substrate: O=C(O)CCc1cc(C(=O)c2ccc(OC3CCCC3)cc2O)ccc1OCc1ccc2c(O)noc2c1
# Assay: Drug metabolism assessed as human UGT1A8-mediated T-5224 hydroxyl O-glucuronide formation after 10 to 60 mins in presence of UDP-glucuronic acid by HPLC method
# Format: ADME
# Summary of the method: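 Kinetics used recombinant UGT1A1, 1A3 or 1A8 (0.1 mg protein/mL) with T-5224 at 1–50 μM, 2 mM UDPGA and 60 min at 37°C, in triplicate. G2/G3 were measured by HPLC at 290 nm and fitted to a substrate-inhibition model (Vmax, Km, Ksi). UGT content was quantified by immunoblot, and kcat = Vmax/E0 was derived from it.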
protein,measurement,value
B1,Km,6.05 µM
same,Vmax,0.000206 µmol/min
same,kcat,0.00184 s⁻¹
same,kcat/Km,303 M⁻¹ s⁻¹

# Source: ChEMBL document CHEMBL3526015, “Metabolism of the c-Fos/activator protein-1 inhibitor T-5224 by multiple human UDP-glucuronosyltransferase isoforms” (Drug Metab Dispos, 2011)
